Experimental data: ChEMBL document CHEMBL4196108, “5-Aroylindoles Act as Selective Histone Deacetylase 6 Inhibitors Ameliorating Alzheimer's Disease Phenotypes” (J Med Chem, 2018)
Activity calls are given as the source filed them.

Legend:
Mus musculus [1] = experiment: In vivo inhibition of HDAC6 in scopolamine-treated 3xTg-AD transgenic mouse brain hippocampal CA1 region assessed as increase in acetyl-alpha-tubulin level at 50 mg/kg, po administered daily for 3 months by immunohistochemical analysis; type: functional, organism-based
Outline: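 Female 3xTg-AD mice, standard diet to 6 months of age, then 50 mg/kg orally once daily for three months; memantine 30 mg/kg in water as comparator. Brains removed and hippocampal CA1 sections immunostained for acetyl-α-tubulin and phospho-tau Ser396 and Ser404. Mean ± STD; one-way ANOVA.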

Mus musculus [2] = experiment: In vivo inhibition of HDAC6 in 3xTg-AD transgenic mouse brain hippocampal CA1 region assessed as downregulation of Tau phosphorylation at Ser396 residue at 50 mg/kg, po administered daily for 3 months by Western blot analysis
[3] = target: T1, Protein deacetylase HDAC6 (Homo sapiens) (UniProt Q9UBN7); experiment: Inhibition of HDAC6 in human SH-SY5Y cells transfected with pCAX FLAG APP and pRK5-EGFP-Tau P301L plasmids assessed as increase in polyubiquitinated protein level at 0.01 to 1 uM after 24 hrs by immunoblot analysis; type: cell-based
T1 sequence (whole entry): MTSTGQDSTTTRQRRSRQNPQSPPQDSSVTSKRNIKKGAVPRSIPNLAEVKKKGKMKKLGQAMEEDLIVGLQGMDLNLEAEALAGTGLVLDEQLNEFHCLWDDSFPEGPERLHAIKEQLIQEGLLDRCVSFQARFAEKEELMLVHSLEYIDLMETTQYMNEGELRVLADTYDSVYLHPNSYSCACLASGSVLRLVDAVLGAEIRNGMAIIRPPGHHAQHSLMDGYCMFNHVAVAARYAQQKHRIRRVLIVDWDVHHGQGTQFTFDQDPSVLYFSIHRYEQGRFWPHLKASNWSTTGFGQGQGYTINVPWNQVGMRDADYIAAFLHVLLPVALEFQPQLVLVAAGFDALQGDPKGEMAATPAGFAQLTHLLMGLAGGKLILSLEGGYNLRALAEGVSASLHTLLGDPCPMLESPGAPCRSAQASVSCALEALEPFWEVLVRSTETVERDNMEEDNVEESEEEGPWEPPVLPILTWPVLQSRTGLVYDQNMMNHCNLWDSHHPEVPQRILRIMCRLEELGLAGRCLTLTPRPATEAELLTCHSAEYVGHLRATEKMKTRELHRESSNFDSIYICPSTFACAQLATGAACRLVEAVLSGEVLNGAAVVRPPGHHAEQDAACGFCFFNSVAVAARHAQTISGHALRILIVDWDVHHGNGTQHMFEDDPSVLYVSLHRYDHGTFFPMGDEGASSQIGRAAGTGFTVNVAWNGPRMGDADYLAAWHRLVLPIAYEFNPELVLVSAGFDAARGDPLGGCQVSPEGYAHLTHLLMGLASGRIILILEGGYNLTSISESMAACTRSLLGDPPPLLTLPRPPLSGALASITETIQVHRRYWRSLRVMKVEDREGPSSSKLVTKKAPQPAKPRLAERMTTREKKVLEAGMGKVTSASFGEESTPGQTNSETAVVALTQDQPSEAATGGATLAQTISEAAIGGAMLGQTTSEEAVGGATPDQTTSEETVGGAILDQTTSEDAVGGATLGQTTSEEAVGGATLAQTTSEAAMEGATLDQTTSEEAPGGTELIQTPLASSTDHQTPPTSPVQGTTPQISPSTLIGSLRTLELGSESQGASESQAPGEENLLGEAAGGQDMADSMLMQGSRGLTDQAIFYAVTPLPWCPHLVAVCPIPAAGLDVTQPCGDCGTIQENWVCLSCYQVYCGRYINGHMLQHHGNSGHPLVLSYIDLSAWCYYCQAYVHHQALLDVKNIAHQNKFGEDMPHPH
Outline: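 SH-SY5Y cells transfected 24 h with APP695/Tau P301L plasmids, then treated; whole lysates immunoblotted for polyubiquitin complexes.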

[4] = target: T2, Protein deacetylase HDAC6 (Mus musculus) (UniProt Q9Z2V5); experiment: Inhibition of HDAC6 binding to HSP90 in mouse Neuro-2a cells transfected with pCAX FLAG APP and pRK5-EGFP-Tau P301L plasmids at 1 uM after 24 hrs by coimmunoprecipitation analysis; type: cell-based
T2 sequence (whole entry): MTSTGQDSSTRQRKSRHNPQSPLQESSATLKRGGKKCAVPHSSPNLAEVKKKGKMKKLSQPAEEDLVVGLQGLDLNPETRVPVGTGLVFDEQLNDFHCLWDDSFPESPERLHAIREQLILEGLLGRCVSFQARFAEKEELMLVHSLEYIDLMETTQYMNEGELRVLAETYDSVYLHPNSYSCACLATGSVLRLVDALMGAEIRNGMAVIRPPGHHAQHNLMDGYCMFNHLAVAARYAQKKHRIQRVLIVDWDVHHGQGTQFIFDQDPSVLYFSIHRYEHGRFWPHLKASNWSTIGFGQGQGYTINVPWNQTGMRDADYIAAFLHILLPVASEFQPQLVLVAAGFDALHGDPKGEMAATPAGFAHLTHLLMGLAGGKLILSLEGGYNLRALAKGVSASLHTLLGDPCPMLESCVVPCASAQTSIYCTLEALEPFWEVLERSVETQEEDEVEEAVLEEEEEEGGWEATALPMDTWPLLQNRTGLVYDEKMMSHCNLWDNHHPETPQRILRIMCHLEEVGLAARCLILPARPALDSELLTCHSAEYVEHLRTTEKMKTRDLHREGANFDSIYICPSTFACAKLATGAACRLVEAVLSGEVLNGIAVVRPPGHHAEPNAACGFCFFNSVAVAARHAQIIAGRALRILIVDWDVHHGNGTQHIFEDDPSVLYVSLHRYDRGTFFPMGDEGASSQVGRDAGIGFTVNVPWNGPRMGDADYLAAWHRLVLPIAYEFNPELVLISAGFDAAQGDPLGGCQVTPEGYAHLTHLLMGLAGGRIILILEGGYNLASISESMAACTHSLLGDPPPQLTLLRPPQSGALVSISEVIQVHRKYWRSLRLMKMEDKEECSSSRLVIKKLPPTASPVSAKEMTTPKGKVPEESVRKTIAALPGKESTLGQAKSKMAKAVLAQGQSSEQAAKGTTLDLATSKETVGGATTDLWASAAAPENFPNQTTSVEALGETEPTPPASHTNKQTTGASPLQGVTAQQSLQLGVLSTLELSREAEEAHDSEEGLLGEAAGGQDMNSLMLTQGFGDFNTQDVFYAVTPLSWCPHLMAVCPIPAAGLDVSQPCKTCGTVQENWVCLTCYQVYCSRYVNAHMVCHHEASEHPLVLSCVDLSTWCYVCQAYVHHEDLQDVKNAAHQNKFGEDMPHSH
Outline: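 SH-SY5Y and Neuro-2a cells cotransfected 24 h with APP695/Tau P301L plasmids, treated 24 h at 1 µM (ACY-1215 reference). 30 µg lysate immunoprecipitated overnight at 4 °C with anti-HDAC6 or anti-acetyl-lysine antibodies plus protein A/G beads, run on 8% SDS-PAGE, probed for Hsp90; Hsp70 by immunoblot. Three independent experiments.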

Measured: inhibition

COc1ccc(C(=O)c2ccc3c(ccn3Cc3ccc(C(=O)NO)cc3)c2)cc1
active: all assays above
